The test system of one assay is Plasmodium berghei. The experiment in a line: Antimalarial activity against Plasmodium berghei KBG173 infected in mouse assessed as cured mouse at 5 mg/kg, iv BID administered on day 3, 4 and 5 post infection measured up to day 31. It is filed as functional, organism-based. The arrangement: dose 5 mg/kg. The method in brief: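 Male mice (24–30 g) inoculated intraperitoneally with 5 × 10⁶ P. berghei KBG-173-infected erythrocytes; parasitemia about 1.0–3.7% by day 3. Dosing twice daily on days 3–5 postinfection. Blood smears negative on day 31 counted as cured, scored as cured/total mice (5 per dose). Mice losing ≥20% body weight sacrificed.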

Another assay concerns Plasmodium falciparum. Briefly: Antimalarial activity against mefloquine-resistant Plasmodium falciparum TM91C235 assessed as [3H]hypoxanthine incorporation after 48 hrs. The class given is functional, organism-based. The method in brief: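 Tritiated hypoxanthine incorporation assay (Desjardins method, Milhous modification) with 48 h drug exposure. Uses P. falciparum clone TM91C235 (Southeast Asian, mefloquine-resistant). Compounds 2-fold diluted over 11 concentrations. IC50 derived by nonlinear logistic dose-response fitting, averaged where multiple runs were done.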

In a further assay the test system is HepG2. The experiment in a line: Cytotoxicity against human HepG2 cells after 24 hrs by MTS assay. The class given is cell-based. The following applies: HepG2, 24 h. The method in brief: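 HepG2 cells kept in RPMI 1640 with 10% FBS plus antibiotics at 37 °C, 5% CO₂. 50 000 cells per well exposed to 10 two-fold serial dilutions for 24 h. MTS reagent then added for 2 h more, absorbance read at 490 nm, IC50 derived.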
For orientation: Formazan colour is commonly taken as a measure of viable cells.

For twelve compounds, Activity and IC50 results are on record in ChEMBL document CHEMBL2029228, “Antimalarial activity of 9a-N substituted 15-membered azalides with improved in vitro and in vivo activity over azithromycin” (J Med Chem, 2012).

Activity calls are given as the source filed them. The calls are words filed in the database; no cut-off is given here.

With `CC[C@H]1OC(=O)[C@H](C)[C@@H](O[C@H]2C[C@@](C)(OC)[C@@H](O)[C@H](C)O2)[C@H](C)[C@@H](O[C@@H]2O[C@H](C)C[C@H](N(C)C)[C@H]2O)[C@](C)(O)C[C@@H](C)CN(CCCNCc2ccnc3ccccc23)[C@H](C)[C@@H](O)[C@]1(C)O`, the result in the assay on Plasmodium berghei was inactive.

As for `CC[C@H]1OC(=O)[C@H](C)[C@@H](O[C@H]2C[C@@](C)(OC)[C@@H](O)[C@H](C)O2)[C@H](C)[C@@H](O[C@@H]2O[C@H](C)C[C@H](N(C)C)[C@H]2O)[C@](C)(O)C[C@@H](C)CN(CCCNC(=O)CCc2ccccc2)[C@H](C)[C@@H](O)[C@]1(C)O`, the result in the assay with Plasmodium berghei was inactive.

With `CC[C@H]1OC(=O)[C@H](C)[C@@H](O[C@H]2C[C@@](C)(OC)[C@@H](O)[C@H](C)O2)[C@H](C)[C@@H](O[C@@H]2O[C@H](C)C[C@H](N(C)C)[C@H]2O)[C@](C)(O)C[C@@H](C)CN(CCCNCc2cnc3ccccc3c2)[C@H](C)[C@@H](O)[C@]1(C)O`, the IC50 in the assay with Plasmodium falciparum was determined as 50 nM; in the assay with HepG2 it was 45000 nM.

On to `CC[C@H]1OC(=O)[C@H](C)[C@@H](O[C@H]2C[C@@](C)(OC)[C@@H](O)[C@H](C)O2)[C@H](C)[C@@H](O[C@@H]2O[C@H](C)C[C@H](N(C)C)[C@H]2O)[C@](C)(O)C[C@@H](C)CN(CCC(=O)N[C@H](C)c2cccc3ccccc23)[C@H](C)[C@@H](O)[C@]1(C)O`, for which the outcome in the assay on Plasmodium berghei was inactive.

As for `CC[C@H]1OC(=O)[C@H](C)[C@@H](O[C@H]2C[C@@](C)(OC)[C@@H](O)[C@H](C)O2)[C@H](C)[C@@H](O[C@@H]2O[C@H](C)C[C@H](N(C)C)[C@H]2O)[C@](C)(O)C[C@@H](C)CN(CCCNC(=O)CCCCc2ccccc2)[C@H](C)[C@@H](O)[C@]1(C)O`, the IC50 in the assay on Plasmodium falciparum turned out to be 92 nM; with HepG2, 49000 nM.

On to `CC[C@H]1OC(=O)[C@H](C)[C@@H](O)[C@H](C)[C@@H](O[C@@H]2O[C@H](C)C[C@H](N(C)C)[C@H]2O)[C@](C)(O)C[C@@H](C)CN(CCCNCc2cccc3ccccc23)[C@H](C)[C@@H](O)[C@]1(C)O`, for which the results for the IC50 in the assay on Plasmodium falciparum and in the assay with HepG2 were 55 nM and 38000 nM, respectively.

As for `CC[C@H]1OC(=O)[C@H](C)[C@@H](O)[C@H](C)[C@@H](O)[C@](C)(O)C[C@@H](C)CN(CCCNCc2ccc3ccccc3n2)[C@H](C)[C@@H](O)[C@]1(C)O`, the IC50 is 1970 nM in the assay with Plasmodium falciparum and greater than 50000 nM in the assay with HepG2.

On to `CC[C@H]1OC(=O)[C@H](C)[C@@H](O[C@H]2C[C@@](C)(OC)[C@@H](O)[C@H](C)O2)[C@H](C)[C@@H](O[C@@H]2O[C@H](C)C[C@H](N(C)C)[C@H]2O)[C@](C)(O)C[C@@H](C)CN(CCCNCc2ccncc2)[C@H](C)[C@@H](O)[C@]1(C)O`, for which the figures for the IC50 in the assay on Plasmodium falciparum and in the assay on HepG2 were 568 nM and greater than 50000 nM, respectively.

As to `CC[C@H]1OC(=O)[C@H](C)[C@@H](O[C@H]2C[C@@](C)(OC)[C@@H](O)[C@H](C)O2)[C@H](C)[C@@H](O[C@@H]2O[C@H](C)C[C@H](N(C)C)[C@H]2O)[C@](C)(O)C[C@@H](C)CN(CCC(=O)NCCCc2ccccc2)[C@H](C)[C@@H](O)[C@]1(C)O`, the half-inhibitory concentration (IC50) was 89 nM with Plasmodium falciparum and 40000 nM in the assay on HepG2.

Consider `CC[C@H]1OC(=O)[C@H](C)[C@@H](O)[C@H](C)[C@@H](O[C@@H]2O[C@H](C)C[C@H](N(C)C)[C@H]2O)[C@](C)(O)C[C@@H](C)CN(CCCNc2ccnc3ccccc23)[C@H](C)[C@@H](O)[C@]1(C)O`, for which the IC50 with Plasmodium falciparum is 437 nM; with HepG2, greater than 50000 nM.

As for `CC[C@H]1OC(=O)[C@H](C)[C@@H](O)[C@H](C)[C@@H](O[C@@H]2O[C@H](C)C[C@H](N(C)C)[C@H]2O)[C@](C)(O)C[C@@H](C)CN(CCCNCc2ccnc3ccccc23)[C@H](C)[C@@H](O)[C@]1(C)O`, the IC50 in the assay on Plasmodium falciparum was 264 nM; in the assay on HepG2, greater than 50000 nM.

With `CC[C@H]1OC(=O)[C@H](C)[C@@H](O)[C@H](C)[C@@H](O)[C@](C)(O)C[C@@H](C)CN(CCCNCc2cnc3ccccc3c2)[C@H](C)[C@@H](O)[C@]1(C)O`, the 50% inhibitory concentration (IC50) in the assay with Plasmodium falciparum is 1890 nM; in the assay on HepG2, greater than 50000 nM.

The term IC50 denotes the concentration that inhibits the measured activity by half.
